ChEMBL document CHEMBL1131198, “From micromolar to nanomolar affinity: a systematic approach to identify the binding site of CGRP at the human calcitonin gene-related peptide 1 receptor” (J Med Chem, 1998)
Numbered stars: 1 amine (or outer) side, 2 acyl side, 3 side chain; on linkers, the order of the positions; unused ones are H or OH. Square brackets hold non-standard residues; d marks the D form. Peptide text beside a SMILES is read from it. X1 = O=C(C1(c2ccccc2)CC1CN[*:1])[*:2]; Hyp = O=C(O)[C@@H]1C[C@@H](O)CN1; Tic = O=C(O)[C@@H]1Cc2ccccc2CN1; X2 = O=C(C1CC1CN[*:1])[*:2]; Aib = CC(C)(N)C(=O)O

biological target: Calcitonin gene-related peptide type 1 receptor (Homo sapiens, UniProt Q16602); test: (§1) CGRP1 receptor affinity on human neuroblastoma cells SK-N-MC, which selectively express the human CGRP1 receptor.
Outline: (§2)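 SK-N-MC membranes (cells grown in DMEM, detached with PBS/0.02% EDTA, homogenized, pellet in Tris buffer pH 7.40 with 1% BSA, 0.1% bacitracin, stored -80 °C) diluted 1:10 in assay buffer (50 mM Tris, 150 mM NaCl, 5 mM MgCl2, 1 mM EDTA, pH 7.40).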

Sequence of Calcitonin gene-related peptide type 1 receptor (Homo sapiens, UniProt Q16602) (Q16602 whole entry): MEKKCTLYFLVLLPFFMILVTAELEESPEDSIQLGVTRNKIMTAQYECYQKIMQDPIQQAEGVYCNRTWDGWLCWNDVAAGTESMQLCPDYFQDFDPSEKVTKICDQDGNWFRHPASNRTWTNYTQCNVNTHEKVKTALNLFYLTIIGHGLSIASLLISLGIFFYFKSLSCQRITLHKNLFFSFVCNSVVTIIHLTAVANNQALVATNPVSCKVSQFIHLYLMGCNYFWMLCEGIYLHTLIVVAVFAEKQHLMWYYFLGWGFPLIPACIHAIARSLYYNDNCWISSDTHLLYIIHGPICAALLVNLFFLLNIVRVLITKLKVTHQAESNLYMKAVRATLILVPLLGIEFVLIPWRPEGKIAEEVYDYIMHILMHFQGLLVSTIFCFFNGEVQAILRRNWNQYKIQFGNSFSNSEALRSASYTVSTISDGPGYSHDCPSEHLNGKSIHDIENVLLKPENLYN

IC50 | Compound
No displacement | H-YVPTNVASEAF-OH
0.146 µM | CC(C)[C@H](NC(=O)[C@H](CC(=O)O)NC(=O)[C@@H](NC(=O)[C@@H]1CCCN1C(=O)[C@@H](NC(=O)[C@@H](N)Cc1ccccc1)C(C)C)[C@@H](C)O)C(=O)NCC(=O)N1Cc2ccccc2C[C@H]1C(=O)N[C@@H](Cc1ccccc1)C(=O)N[C@@H](C)C(=O)N[C@@H](Cc1ccccc1)C(N)=O (H-FVPTDVG[Tic]FAF-NH2)
No displacement | H-YVPTNAGSEAF-OH
No displacement | H-YVPTNVGSEAA-OH
No displacement | H-YVPTNFGSEAF-OH
No displacement | H-YVPTNVFSEAF-OH
No displacement | H-YVATNVGSEAF-OH
No displacement | CC(C)[C@H](NC(=O)[C@H](CC(N)=O)NC(=O)[C@@H](NC(=O)[C@@H]1CCCN1C(=O)[C@@H](NC(=O)[C@@H](N)Cc1ccc(O)cc1)C(C)C)[C@@H](C)O)C(=O)NCC(=O)N[C@@H](CO)C(=O)N[C@@H](CCC(=O)O)C(=O)N[C@@H](C)C(=O)N[C@H](Cc1ccccc1)C(=O)O
19 µM | CC(C)[C@H](NC(=O)[C@H](CC(N)=O)NC(=O)[C@@H](NC(=O)[C@@H]1CCCN1C(=O)[C@H](NC(=O)[C@@H](N)Cc1ccc(O)cc1)C(C)C)[C@@H](C)O)C(=O)NCC(=O)N[C@@H](CO)C(=O)N[C@@H](CCC(=O)O)C(=O)N[C@@H](C)C(=O)N[C@@H](Cc1ccccc1)C(=O)O
No displacement | CC(C)[C@H](NC(=O)[C@H](CC(N)=O)NC(=O)[C@@H](NC(=O)[C@@H]1CCCN1C(=O)[C@@H](NC(=O)[C@@H](N)Cc1ccc(O)cc1)C(C)C)[C@@H](C)O)C(=O)NCC(=O)N[C@@H](CO)C(=O)N[C@H](CCC(=O)O)C(=O)N[C@@H](C)C(=O)N[C@@H](Cc1ccccc1)C(=O)O
No displacement | H-YVPFNVGSEAF-OH
No displacement | H-YVPANVGSEAF-OH
No displacement | CC(C)[C@H](NC(=O)[C@H](CC(N)=O)NC(=O)[C@H](NC(=O)[C@@H]1CCCN1C(=O)[C@@H](NC(=O)[C@@H](N)Cc1ccc(O)cc1)C(C)C)[C@@H](C)O)C(=O)NCC(=O)N[C@@H](CO)C(=O)N[C@@H](CCC(=O)O)C(=O)N[C@@H](C)C(=O)N[C@@H](Cc1ccccc1)C(=O)O
No displacement | H-YVPTNVGSEFF-OH
No displacement | H-YVPTNVGFEAF-OH

Compound | IC50
CC(C)[C@H](NC(=O)[C@@H](N)Cc1ccc(O)cc1)C(=O)N1CCC[C@H]1C(=O)N[C@H](C(=O)O)[C@@H](C)O (H-YVPT-OH) | No displacement
H-YGSEAF-OH | No displacement
H-YVPTNVGSE-OH | No displacement
H-YVPTNVGS-OH | No displacement
H-YVGSEAF-OH | No displacement
H-YVPTN-OH | No displacement
CC(C)[C@H](NC(=O)[C@@H](N)Cc1ccc(O)cc1)C(=O)N1CCC[C@H]1C(=O)O (H-Tyr-Val-Pro-OH) | No displacement
H-YNVGSEAF-OH | No displacement
C[C@H](NC(=O)[C@@H](N)Cc1ccc(O)cc1)C(=O)N[C@@H](Cc1ccccc1)C(=O)O (H-Tyr-Ala-Phe-OH) | No displacement
H-YVPTNVG-OH | No displacement

biological target: Calcitonin gene-related peptide type 1 receptor (Homo sapiens, UniProt O60894+Q16602); test: as §1; outline: as §2
Sequence (Q16602 whole entry, one chain of several): as the sequence (Q16602 whole entry) above

Compound | IC50
H-YFPTNVGSEAF-OH | 14 µM
H-NFVPTNVGSNTY-OH | 10 µM
H-YPTNVGSEAF-OH | 24 µM
H-FVPTNVGSPAF-OH | > 10 µM
H-YTNVGSEAF-OH | 18 µM
CC(C)[C@H](NC(=O)[C@@H](CC(N)=O)NC(=O)[C@@H](NC(=O)[C@@H]1CCCN1C(=O)[C@@H](NC(=O)[C@@H](N)Cc1ccc(O)cc1)C(C)C)[C@@H](C)O)C(=O)NCC(=O)N[C@@H](CO)C(=O)N[C@@H](CCC(=O)O)C(=O)N[C@@H](C)C(=O)N[C@@H](Cc1ccccc1)C(=O)O | > 100 µM
H-AVPTNVGSEAF-OH | 24 µM
H-ILSSTNVGSEAF-OH | 10 µM
H-YVPTNVGSAAF-OH | > 10 µM
H-NFVPRSKISPQGY-OH | 10 µM
H-NFVPRSKISPEAF-OH | 10 µM
H-NVAPTNVGSQGY-OH | 10 µM
H-FVPTNVPSEAF-OH | > 10 µM
CC(C)[C@H](NC(=O)[C@H](CC(N)=O)NC(=O)[C@@H](NC(=O)[C@@H]1CCCN1C(=O)[C@@H](NC(=O)[C@@H](N)Cc1ccc(O)cc1)C(C)C)[C@@H](C)O)C(=O)NCC(=O)N[C@H](CO)C(=O)N[C@@H](CCC(=O)O)C(=O)N[C@@H](C)C(=O)N[C@@H](Cc1ccccc1)C(=O)O | > 100 µM
H-NVAPRSKISPEAF-OH | 10 µM
H-YVPTNVGSLAF-OH | 8.55 µM
H-NVAPTNVGSEAF-OH | 10 µM

Compound | IC50
H-FVPTNVGSEPF-OH | > 10 µM
CC(C)[C@H](NC(=O)[C@H](CC(=O)O)NC(=O)[C@@H](NC(=O)[C@@H]1CCCN1C(=O)[C@@H](NC(=O)[C@@H](N)Cc1ccccc1)C(C)C)[C@@H](C)O)C(=O)NCC(=O)NCC1CC1(C(=O)N[C@@H](Cc1ccccc1)C(=O)N[C@@H](C)C(=O)N[C@@H](Cc1ccccc1)C(=O)O)c1ccccc1 (some centres not stated) (H-FVPTDVG[X1]FAF-OH) | > 3 µM
H-YVPTNVGSEGF-OH | 51 µM
CC(C)[C@H](NC(=O)[C@H](CC(=O)O)NC(=O)[C@@H](NC(=O)[C@@H]1CCCN1C(=O)[C@@H](NC(=O)[C@@H](N)Cc1ccccc1)C(C)C)[C@@H](C)O)C(=O)NCC(=O)NCC1CC1C(=O)N[C@@H](Cc1ccccc1)C(=O)N[C@@H](C)C(=O)N[C@@H](Cc1ccccc1)C(=O)O (some centres not stated) (H-FVPTDVG[X2]FAF-OH) | > 3 µM
H-FVPPNVGSEAF-OH | > 10 µM
CC(C)[C@H](NC(=O)[C@H](CC(N)=O)NC(=O)[C@@H](NC(=O)[C@@H]1C[C@@H](O)CN1C(=O)[C@@H](NC(=O)[C@@H](N)Cc1ccc(O)cc1)C(C)C)[C@@H](C)O)C(=O)NCC(=O)N[C@@H](CO)C(=O)N[C@@H](CCC(=O)O)C(=O)N[C@@H](C)C(=O)N[C@@H](Cc1ccccc1)C(=O)O (H-YV[Hyp]TNVGSEAF-OH) | 9 µM
H-YVPTFVGSEAF-OH | 70 µM
H-YVPSNVGSEAF-OH | > 100 µM
H-YVPTAVGSEAF-OH | > 100 µM
CC(C)[C@H](NC(=O)[C@H](CC(N)=O)NC(=O)[C@@H](NC(=O)[C@@H]1CCCN1C(=O)[C@@H](NC(=O)[C@@H](N)Cc1ccc(O)cc1)C(C)C)[C@@H](C)O)C(=O)NCC(=O)N[C@@H](CO)C(=O)N[C@@H](CCC(=O)O)C(=O)N[C@H](C)C(=O)N[C@@H](Cc1ccccc1)C(=O)O | > 100 µM
H-YVFTNVGSEAF-OH | 45 µM
H-FVPTDVGSEAF-OH | > 3 µM
CC(C)[C@H](NC(=O)[C@H](CC(N)=O)NC(=O)[C@@H](NC(=O)[C@@H]1CCCN1C(=O)[C@@H](NC(=O)[C@H](N)Cc1ccc(O)cc1)C(C)C)[C@@H](C)O)C(=O)NCC(=O)N[C@@H](CO)C(=O)N[C@@H](CCC(=O)O)C(=O)N[C@@H](C)C(=O)N[C@@H](Cc1ccccc1)C(=O)O | 80 µM
H-YVPTNVGSEAY-OH | 32 µM
H-NFVPTNVGSQGY-OH | 10 µM
H-YVPTQVGSEAF-OH | 95 µM
H-FVPTNPGSEAF-OH | > 10 µM

Second part, the compound after the results:

IC50 | Compound
4 µM | H-YVPTNVGAEAF-OH
7 µM | H-YVPTLVGSEAF-OH
0.159 µM | H-FVPTDVGAFAF-OH
3 µM | H-FVPTNVGSEAF-OH
1.2 µM | H-FVPTDVGSQAF-OH
6.5 µM | H-YVPTNVGSKAF-OH
0.62 µM | CC(C)[C@H](NC(=O)[C@H](CC(=O)O)NC(=O)[C@@H](NC(=O)[C@@H]1CCCN1C(=O)[C@@H](NC(=O)[C@@H](N)Cc1ccccc1)C(C)C)[C@@H](C)O)C(=O)NCC(=O)N1C[C@H](O)C[C@H]1C(=O)N[C@@H](Cc1ccccc1)C(=O)N[C@@H](C)C(=O)N[C@@H](Cc1ccccc1)C(=O)O
0.17 µM | CC(C)[C@H](NC(=O)[C@H](CC(=O)O)NC(=O)[C@@H](NC(=O)[C@@H]1CCCN1C(=O)[C@@H](NC(=O)[C@@H](N)Cc1ccccc1)C(C)C)[C@@H](C)O)C(=O)NCC(=O)NC(C)(C)C(=O)N[C@@H](Cc1ccccc1)C(=O)N[C@@H](C)C(=O)N[C@@H](Cc1ccccc1)C(=O)O (H-FVPTDVG[Aib]FAF-OH)
2.7 µM | H-FVPTNVGSKAF-OH
3.4 µM | H-FPPTNVGSEAF-OH
5 µM | H-YVPTDVGSEAF-OH
6.9 µM | H-YVPTNVGSQAF-OH
4.28 µM | H-YVPTNVGSHAF-OH
0.49 µM | Ac-PTDVGAFAF-OH
0.029 µM | CC(C)[C@H](NC(=O)[C@H](CC(=O)O)NC(=O)[C@@H](NC(=O)[C@@H]1CCCN1C(=O)[C@@H](NC(=O)[C@@H](N)Cc1ccccc1)C(C)C)[C@@H](C)O)C(=O)NCC(=O)N1CCC[C@H]1C(=O)N[C@@H](Cc1ccccc1)C(=O)N[C@@H](C)C(=O)N[C@@H](Cc1ccccc1)C(=O)O
4.5 µM | H-FVPTPVGSEAF-OH
0.2 µM | H-VPTDVGAFAF-OH
8 µM | H-YAPTNVGSEAF-OH
4.5 µM | Ac-FVPTNVGSEAF-OH
0.28 µM | H-FVPTNVGPEAF-OH
0.91 µM | CC(C)[C@H](NC(=O)[C@H](CC(=O)O)NC(=O)[C@@H](NC(=O)[C@@H]1CCCN1C(=O)[C@@H](NC(=O)[C@@H](N)Cc1ccccc1)C(C)C)[C@@H](C)O)C(=O)NCC(=O)N1CCCC[C@H]1C(=O)N[C@@H](Cc1ccccc1)C(=O)N[C@@H](C)C(=O)N[C@@H](Cc1ccccc1)C(=O)O
0.47 µM | H-FVPTDVGPEAF-OH
0.3 µM | Ac-VPTDVGAFAF-OH
0.205 µM | Ac-FVPTDVGAFAF-OH
4.79 µM | H-YVPTNVGSFAF-OH
3 µM | CC(C)[C@H](NC(=O)[C@H](CC(N)=O)NC(=O)[C@@H](NC(=O)[C@@H]1CCCN1C(=O)[C@@H](NC(=O)[C@@H](N)Cc1ccc(O)cc1)C(C)C)[C@@H](C)O)C(=O)NCC(=O)N[C@@H](CO)C(=O)N[C@@H](CCC(=O)O)C(=O)N[C@@H](C)C(=O)N[C@@H](Cc1ccccc1)C(=O)O
0.22 µM | H-PTDVGAFAF-OH
0.36 µM | H-FVPTDVGAHAF-OH
